Source: ChEMBL document CHEMBL1795344, “Design, synthesis and antitumor evaluation of phenyl N-mustard-quinazoline conjugates” (Bioorg Med Chem, 2011)
pIC50: −log10 of the molar value. Calls of active or inactive are those of the source. The rule behind the calls is not given here.

Experiments:
[1] = tested on: HCT-116; assay: Cytotoxicity against human HCT116 cells after 72 hrs by SRB assay; type: functional, cell-based; settings: HCT-116, 72 h
Procedure, shortened: (§1)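 MX-1 and HCT-116 solid tumor cells were exposed 72 h, with growth read by SRB staining on a microplate spectrophotometer. IC50 came from median-effect analysis of dose-effect data at six or seven concentrations.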

[2] = tested on: MX1; assay: Cytotoxicity against human MX1 cells after 72 hrs by SRB assay; type: functional, cell-based; settings: MX1, 72 h; procedure, shortened: as §1
[3] = tested on: CCRF-CEM; assay: Cytotoxicity against human CCRF-CEM cells after 72 hrs by XTT assay; type: functional, cell-based
Procedure, shortened: (§2)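 CCRF-CEM and its Taxol- and vinblastine-resistant sublines were incubated 72 h, then given phenazine methosulfate-XTT for 6 h at 37 °C. Absorbance was read at 450 and 630 nm. IC50 came from median-effect analysis of dose-effect data at six or seven concentrations.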

[4] = tested on: CCRF-CEM; assay: Cytotoxicity against human taxol-resistant CCRF-CEM cells after 72 hrs by XTT assay; type: functional, cell-based; procedure, shortened: as §2
[5] = tested on: CCRF-CEM; assay: Ratio of IC50 for human vinblastine-resistant CCRF-CEM cells to IC50 for human CCRF-CEM cells; type: functional
[6] = tested on: CCRF-CEM; assay: Ratio of IC50 for human taxol-resistant CCRF-CEM cells to IC50 for human CCRF-CEM cells; type: functional
[7] = tested on: CCRF-CEM; assay: Cytotoxicity against human vinblastine-resistant CCRF-CEM cells after 72 hrs by XTT assay; type: functional, cell-based; procedure, shortened: as §2
[8] = tested on: PC-3; assay: Cytotoxicity against human PC3 cells after 72 hrs by Alamar blue assay; type: functional, cell-based; settings: PC-3, 72 h
Procedure, shortened: (§3)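 H1299 and PC3 cells were exposed 72 h, then given Alamar blue for 6 h at 37 °C. Absorbance was read at 570 and 600 nm. IC50 came from median-effect analysis of dose-effect data at six or seven concentrations.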

[9] = Cytotoxicity against human H1299 cells after 72 hrs by Alamar blue assay; type: functional, cell-based; settings: NCI-H1299, 72 h; procedure, shortened: as §3
[10] = tested on: Nucleic Acid; assay: Induction of pEGFP-N1 plasmid DNA interstrand cross-linking at 1 to 20 uM by alkaline agarose gel shift assay; type: nucleic-acid assay
Procedure, shortened: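 pEGFP-N1 plasmid DNA (1500 ng) was incubated with compound (1, 10, 20 μM) in 3 mM NaCl/1 mM sodium phosphate pH 7.4/1 mM EDTA for 2 h at 37 °C. It was then BamHI-linearized, ethanol-precipitated and denatured in 0.5 N NaOH-10 mM EDTA. Samples were run on a 0.8% alkaline agarose gel at 4 °C, 18 V for 22 h, stained with ethidium bromide.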

[11] = Cell cycle arrest in human H1299 cells assessed as accumulation at sub G1 phase at 20 uM after 24 hrs using propidium iodide staining by flow cytometry (reference value: 8.8 +/- 6.9%); type: functional, cell-based; settings: NCI-H1299
Procedure, shortened: (§4)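 H1299 cells were exposed 24 h, then trypsinized, PBS-washed and fixed in ice-cold 70% ethanol for 30 min. They were stained with 4 μg/mL propidium iodide in PBS containing 1% Triton X-100 and 0.1 mg/mL RNase A. Cell-cycle distribution was read by flow cytometry.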

[12] = Cell cycle arrest in human H1299 cells assessed as accumulation at G2/M phase at 5 uM after 24 hrs using propidium iodide staining by flow cytometry (reference value: 21.5 +/- 0.6%); type: functional, cell-based; settings: NCI-H1299; procedure, shortened: as §4
[13] = tested on: Mus musculus; assay: Toxicity in human PC3 cells xenografted athymic nude Swiss mouse assessed as body weight loss at 55 mg/kg, iv every two days for six times relative to control; type: organism-based, PC-3; set-up: dose 55 mg/kg, route intravenous; settings: in vivo
[14] = Cell cycle arrest in human H1299 cells assessed as accumulation at S phase at 10 uM after 24 hrs using propidium iodide staining by flow cytometry (reference value: 24.9 +/- 3.3%); type: functional, cell-based; settings: NCI-H1299; procedure, shortened: as §4
[15] = Cell cycle arrest in human H1299 cells assessed as accumulation at G1 phase at 10 uM after 24 hrs using propidium iodide staining by flow cytometry (reference value: 44.8 +/- 3%); type: functional, cell-based; settings: NCI-H1299; procedure, shortened: as §4
[16] = Cell cycle arrest in human H1299 cells assessed as accumulation at S phase at 20 uM after 24 hrs using propidium iodide staining by flow cytometry (reference value: 24.9 +/- 3.3%); type: functional, cell-based; settings: NCI-H1299; procedure, shortened: as §4
[17] = Cell cycle arrest in human H1299 cells assessed as accumulation at G1 phase at 5 uM after 24 hrs using propidium iodide staining by flow cytometry (reference value: 44.8 +/- 3%); type: functional, cell-based; settings: NCI-H1299; procedure, shortened: as §4
[18] = Cell cycle arrest in human H1299 cells assessed as accumulation at sub G1 phase at 10 uM after 24 hrs using propidium iodide staining by flow cytometry (reference value: 8.8 +/- 6.9%); type: functional, cell-based; settings: NCI-H1299; procedure, shortened: as §4
[19] = Cell cycle arrest in human H1299 cells assessed as accumulation at G2/M phase at 20 uM after 24 hrs using propidium iodide staining by flow cytometry (reference value: 21.5 +/- 0.6%); type: functional, cell-based; settings: NCI-H1299; procedure, shortened: as §4
[20] = Cell cycle arrest in human H1299 cells assessed as accumulation at G2/M phase at 10 uM after 24 hrs using propidium iodide staining by flow cytometry (reference value: 21.5 +/- 0.6%); type: functional, cell-based; settings: NCI-H1299; procedure, shortened: as §4
[21] = Cell cycle arrest in human H1299 cells assessed as accumulation at G1 phase at 20 uM after 24 hrs using propidium iodide staining by flow cytometry (reference value: 44.8 +/- 3%); type: functional, cell-based; settings: NCI-H1299; procedure, shortened: as §4
[22] = tested on: Mus musculus; assay: Toxicity in human MX1 cells xenografted athymic nude Swiss mouse assessed as mouse mortality at 30 mg/kg, iv every two days for three times followed by 35 mg/kg, iv every two days for 5 times; type: organism-based; settings: in vivo
[23] = Cell cycle arrest in human H1299 cells assessed as accumulation at sub G1 phase at 5 uM after 24 hrs using propidium iodide staining by flow cytometry (reference value: 8.8 +/- 6.9%); type: functional, cell-based; settings: NCI-H1299; procedure, shortened: as §4
[24] = tested on: Mus musculus; assay: Toxicity in human MX1 cells xenografted athymic nude Swiss mouse assessed as body weight loss at 30 mg/kg, iv every two days for three times followed by 35 mg/kg, iv every two days for 5 times relative to control; type: organism-based; settings: in vivo
[25] = tested on: PC-3; assay: Anticancer activity against human PC3 cells xenografted in athymic nude Swiss mouse assessed as tumor growth inhibition at 55 mg/kg, iv every two days for six times relative to control; type: functional; set-up: scale not given: the % may be the effect or the level left
[26] = Cell cycle arrest in human H1299 cells assessed as accumulation at S phase at 5 uM after 24 hrs using propidium iodide staining by flow cytometry (reference value: 24.9 +/- 3.3%); type: functional, cell-based; settings: NCI-H1299; procedure, shortened: as §4
[27] = tested on: MX1; assay: Antitumor activity against human MX1 cells xenografted in athymic nude Swiss mouse assessed as tumor growth inhibition at 30 mg/kg, iv every two days for three times followed by 35 mg/kg, iv every two days for 5 times relative to control; type: functional; set-up: scale not given: the % may be the effect or the level left
[28] = tested on: Mus musculus; assay: Toxicity in human PC3 cells xenografted athymic nude Swiss mouse assessed as mouse mortality at 55 mg/kg, iv every two days for six times; type: organism-based, PC-3; set-up: dose 55 mg/kg, route intravenous; settings: in vivo
[29] = tested on: Nucleic Acid; assay: Induction of pEGFP-N1 plasmid DNA interstrand cross-linking at 1 to 5 uM by alkaline agarose gel shift assay; type: nucleic-acid assay

| Structure (SMILES) | pIC50 [1] | pIC50 [2] | pIC50 [3] | pIC50 [4] | Ratio IC50 [5] | Ratio IC50 [6] | pIC50 [7] | pIC50 [8] | pIC50 [9] | also measured |
| --- | --- | --- | --- | --- | --- | --- | --- | --- | --- | --- |
| C#Cc1cccc(Nc2ncnc3ccc(NC(=O)Nc4ccc(N(CCCl)CCCl)cc4)cc23)c1 | 5.46 | 5.20 | 6.30 | 5.64 | 4.66 | 4.58 | 5.63 |  |  |  |
| O=C(Nc1ccc(N(CCCl)CCCl)cc1)Nc1ccc2ncnc(Nc3ccc(Br)cc3)c2c1 | 5.11 | 5.17 | 5.33 | 5.06 | 1.7 | 1.89 | 5.10 |  |  |  |
| O=C(Nc1ccc(N(CCCl)CCCl)cc1)Nc1ccc2ncnc(Nc3ccc(Oc4ccccc4)cc3)c2c1 | 4.91 | 5.07 | 5.32 | 5.10 | 2.28 | 1.67 | 4.96 |  |  |  |
| O=C(Nc1ccc(N(CCCl)CCCl)cc1)Nc1ccc2ncnc(Nc3cccc(F)c3)c2c1 | 5.02 | 5.00 | 5.60 | 5.46 | 1.7 | 1.38 | 5.37 |  |  |  |
| COc1cc(Nc2ncnc3ccc(NC(=O)Nc4ccc(N(CCCl)CCCl)cc4)cc23)cc(OC)c1OC | 5.65 | 5.40 | 6.42 | 4.91 | 64.5 | 32.42 | 4.61 | 4.96 | 4.99 |  |
| O=C(Nc1ccc(N(CCCl)CCCl)cc1)Nc1ccc2ncnc(Nc3ccc(F)c(Br)c3)c2c1 | 5.22 | 5.15 | 5.57 | 5.36 | 1.77 | 1.64 | 5.32 |  |  |  |
| O=C(Nc1ccc(N(CCCl)CCCl)cc1)Nc1ccc2ncnc(Nc3ccc(F)cc3)c2c1 | 5.50 | 5.46 | 6.13 | 5.50 | 1.67 | 4.27 | 5.91 | 5.08 | 4.94 | Activity [10]: Active |
| CC[C@]1(O)C[C@@H]2CN(CCc3c([nH]c4ccccc34)[C@@](C(=O)OC)(c3cc4c(cc3OC)N(C)[C@H]3[C@@](O)(C(=O)OC)[C@H](OC(C)=O)[C@]5(CC)C=CCN6CC[C@]43[C@@H]65)C2)C1 [VINBLASTINE] |  |  |  |  | 679.5 | 106.2 |  |  |  |  |
| O=C(Nc1ccc(N(CCCl)CCCl)cc1)Nc1ccc2ncnc(Nc3cccc(C(F)(F)F)c3)c2c1 | 5.22 | 5.28 | 5.40 | 5.34 | 1.17 | 1.15 | 5.33 |  |  |  |
| O=C(Nc1ccc(N(CCCl)CCCl)cc1)Nc1ccc2ncnc(Nc3cccc(Cl)c3)c2c1 | 5.13 | 5.11 | 5.78 | 5.34 | 1.96 | 2.75 | 5.49 | 4.98 | 4.98 | Activity [11]: 35.3%; Activity [12]: 40%; Activity [13]: 11%; Activity [14]: 28.5%; Activity [15]: 34.8%; Activity [16]: 23.5%; Activity [17]: 30.5%; Activity [18]: 7.5%; Activity [19]: 12.9%; Activity [20]: 29.3%; Activity [21]: 28.3%; Activity [22]: Non-toxic; Activity [23]: 8.9%; Activity [24]: 3%; Activity [25]: 27%; Activity [26]: 20.6%; Activity [27]: 62%; Activity [10]: Active; Activity [28]: Non-toxic |
| CC(=O)O[C@H]1C(=O)[C@@]2(C)[C@H]([C@H](OC(=O)c3ccccc3)[C@]3(O)C[C@H](OC(=O)[C@H](O)[C@@H](NC(=O)c4ccccc4)c4ccccc4)C(C)=C1C3(C)C)[C@]1(OC(C)=O)CO[C@@H]1C[C@@H]2O [PACLITAXEL] |  |  |  |  | 423 | 143 |  |  |  |  |
| O=C(Nc1ccc(N(CCCl)CCCl)cc1)Nc1ccc2ncnc(Nc3ccc(OCc4ccccn4)c(Cl)c3)c2c1 | 5.65 | 5.34 | 5.85 | 5.34 | 1.88 | 3.24 | 5.58 |  |  |  |
| COc1cccc(Nc2ncnc3ccc(NC(=O)Nc4ccc(N(CCCl)CCCl)cc4)cc23)c1 | 5.61 | 5.59 | 5.88 | 5.45 | 2.56 | 2.71 | 5.47 | 5.03 | 5.06 |  |
| O=C(Nc1ccc(N(CCCl)CCCl)cc1)Nc1ccc2ncnc(Nc3cccc(Br)c3)c2c1 | 5.66 | 5.16 | 6.02 | 5.34 | 2.76 | 4.82 | 5.58 | 4.99 | 5.09 |  |
| COc1ccc(Nc2ncnc3ccc(NC(=O)Nc4ccc(N(CCCl)CCCl)cc4)cc23)cc1Cl | 5.28 | 5.26 | 6.10 | 5.48 | 4.68 | 4.17 | 5.43 | 5.10 | 5.16 | Activity [10]: Active |
| O=C(Nc1ccc(N(CCCl)CCCl)cc1)Nc1ccc2ncnc(Nc3ccc(Cl)c(Cl)c3)c2c1 | 5.55 | 5.19 | 5.59 | 5.25 | 2.6 | 2.16 | 5.17 |  |  |  |
| N[C@@H](Cc1ccc(N(CCCl)CCCl)cc1)C(=O)O |  |  |  |  |  |  |  |  |  | Activity [29]: Active |
| O=C(Nc1ccc(N(CCCl)CCCl)cc1)Nc1ccc2ncnc(Nc3ccc(Cl)c(C(F)(F)F)c3)c2c1 | 5.27 | 5.13 | 5.32 | 5.27 | 1.11 | 1.12 | 5.28 |  |  |  |
